This is a sample that favours compounds with a hit; in the whole collection about 3.7% have one here.
KCNK9 block – KCNK9 potassium channel inhibitors, primary screen, HEK293 cells, thallium flux. hit rate 1.2% among 310,000. B-score at 10 µM. Potassium channel subfamily K member 9 (Homo sapiens), Q9NPC2. AID 488922, 2010. FluxOR thallium flux fluorescence; stronger effect = lower value;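 active means ratio B-score over 3 SD below the library mean, with starting fluorescence within 5 SD of its mean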;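 further: negative B-score means less thallium flux so channel inhibition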
KCNQ1 inh – inhibitors of human KCNQ1 channel, primary screen, cell-based, thallium flux, high-throughput; Potassium voltage-gated channel subfamily KQT member 1 (Homo sapiens), P51787; CHO-K1 KCNQ1, FluxOR thallium flux fluorescence; stronger effect = higher value; B-score at 10 µM; hit rate 1.3% among 310,000;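 active means compounds whose thallium flux B-score, printed positive for inhibition, exceeds three library SD while starting fluorescence stays within three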;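 further: channel opened by potassium depolarization with thallium stimulus after 20 min compound exposure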
Kir21 inh – inhibitors of mouse Kir2.1 inward-rectifier potassium channel; Inward rectifier potassium channel 2 (Mus musculus), P35561; HEK293-Kir2.1, FluxOR thallium flux fluorescence; stronger effect = lower value; B-score at 10 µM; hit rate 0.85% among 310,000;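 active means fluorescence ratio B-score at or below minus 3 SD of library scores, with starting-brightness B-score within 2 SD, cut at about -4.2 in these data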;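 further: channel flux triggered by added potassium and thallium sulfate stimulus; B-score of peak minus minimum fluorescence over baseline after thallium stimulus; more negative B-score means stronger Kir2.1 block with less thallium influx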
Target sequence (P35561 whole entry, looked up): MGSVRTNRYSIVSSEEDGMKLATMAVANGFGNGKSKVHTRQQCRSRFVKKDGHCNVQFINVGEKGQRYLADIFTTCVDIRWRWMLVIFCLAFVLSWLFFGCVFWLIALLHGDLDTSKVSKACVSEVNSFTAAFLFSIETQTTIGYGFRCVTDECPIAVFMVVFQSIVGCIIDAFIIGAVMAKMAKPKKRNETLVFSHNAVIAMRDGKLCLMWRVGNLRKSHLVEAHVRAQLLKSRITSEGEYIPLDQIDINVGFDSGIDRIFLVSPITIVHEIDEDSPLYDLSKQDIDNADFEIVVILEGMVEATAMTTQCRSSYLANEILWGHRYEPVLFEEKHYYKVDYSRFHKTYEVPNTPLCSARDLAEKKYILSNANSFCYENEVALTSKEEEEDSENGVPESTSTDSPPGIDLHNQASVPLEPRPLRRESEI
hERG protect – hERG rescue from dofetilide block, primary screen, cell-based, CHO-hERG, FluxOR thallium flux, dofetilide IC70; AID 1511, 2009; activation (rescue from dofetilide block), less the hit threshold, % at 10 µM; hit rate 0.51% among 310,000; Voltage-gated inwardly rectifying potassium channel KCNH2 (Homo sapiens), Q12809; dofetilide IC70 present;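 active means activation above the mean of controls blocked by dofetilide plus 5 SD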;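 further: thallium influx through hERG after potassium depolarization seen as dye fluorescence rise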
KCNQ1 act – potentiators or activators of KCNQ1 channel, primary screen, cell-based, thallium flux, high-throughput; CHO-K1 KCNQ1, thallium flux FluxOR fluorescence; stronger effect = higher value; B-score at 10 µM; hit rate 0.35% among 310,000; AID 2648, 2010;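 active means fluorescence ratio B-score, a plate-corrected score, at least three library SD, with initial intensity B-score within 5 SD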
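System: CHO-K1 cells stably expressing KCNQ1 / Medium: assay buffer for compound exposure, DMSO matched across wells / Reagent: thallium- and potassium-containing depolarizing buffer / Compound: one concentration, matched DMSO / Incubation: 20 min compound pretreatment at room temperature / Measured by: kinetic FluxOR fluorescence, 10 s baseline plus 110 s post-stimulus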
KCNK3 inh – human KCNK3 channel inhibitors, primary screen, CHO cells, FluxOR thallium flux, B-score. Potassium channel subfamily K member 3 (Homo sapiens), O14649. FluxOR fluorescence; stronger effect = lower value. B-score at 10 µM. hit rate 0.84% among 340,000;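 active means B-score under library mean minus 4 SD, starting fluorescence ratio at most library mean plus 5 SD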;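 further: more negative B-score means stronger inhibition of thallium flux through KCNK3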
KCNK9 inh conf – KCNK9 potassium channel inhibitors, confirmation, HEK293 cells, thallium flux, duplicate | hit rate 43% among 4,900 | inhibition, % at 10 µM | FluxOR thallium flux fluorescence | shares compounds with KCNK9 block;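 active means thallium signal inhibited by more than 5 SD of the compound-free buffer control wells, on both duplicate plates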;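 further: 0% = assay buffer control wells without compound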
Kir2-1 spec – mouse Kir2.1 channel inhibition, confirmation, selectivity assay for KCNK9 modulator project, cell-based, HEK293, thallium flux. shares compounds with KCNK9 block. Kir2.1 cells, FluxOR thallium flux fluorescence. inhibition, % at 10 µM. hit rate 4% among 4,900;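 active means thallium signal drop more than 5 SD beyond the mean of the no-compound control wells, seen in both duplicate plates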;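 further: signal is fluorescence rise after thallium addition divided by baseline fluorescence; plate controls were assay buffer only for no effect and full block by chlorpromazine control for full effect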
HEK293 Tl ctr – thallium flux in non-induced HEK293 cells, confirmation, counter-screen for KCNK9 inhibitor project, cell-based, second counter screen, non-induced KCNK9-HEK293 | shares compounds with KCNK9 block | FluxOR thallium flux | inhibition, % at 10 µM | hit rate 40% among 4,900 | AID 492997, 2010;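 active means thallium signal drop beyond 5 SD of the untreated control mean, on both duplicate plates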;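 further: plate controls were buffer only IC0 wells for no effect and SID17386958 at its maximal inhibitory level for full effect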
The depositor's hits bear a star; i = inactive; / = no result shown.

SMILES | KCNK9 block | KCNQ1 inh | Kir21 inh | hERG protect | KCNQ1 act | KCNK3 inh | KCNK9 inh conf | Kir2-1 spec | HEK293 Tl ctr
COc1ccc(C(=O)COC(=O)C(CCSC)NS(=O)(=O)c2ccc(Cl)cc2)cc1 (configuration not stated) | i | i | -0.67 | -5 | i | i | i | i | i
Cc1c([N+](=O)[O-])c([N+](=O)[O-])nn1CC(=O)N1CCOCC1 | i | i | 1.9 | -7 | i | i | / | / | /
O=C(O)c1cccc(NS(=O)(=O)c2ccc(C3CCCCC3)cc2)c1 | i | i | 0.09 | -10 | i | i | / | / | /
COc1ccc(F)cc1S(=O)(=O)N1CCN(Cc2ccc3c(c2)OCO3)CC1 | i | i | -1.8 | -10 | i | i | i | i | i
N#Cc1nc(Cc2cccc3ccccc23)oc1NCC1CCCO1 (configuration not stated) | i | i | -3.8 | -12 | i | i | / | / | /
Cc1ccc(/C=N/Nc2cc(C)nc(NCc3ccccc3)n2)cc1 | i | i | -0.3 | -8 | i | i | / | / | /
COc1ccc(S(=O)(=O)N2CCOCC2)cc1NC(=O)c1cc2ccccc2o1 | / | / | / | / | / | i | / | / | /
CCN(CC)c1ccc(/C=N/N2CCN(Cc3ccccc3Cl)CC2)cc1 | i | 6* | -0.71 | -9 | i | i | i | i | i
O=C(NCCCN1CCOCC1)c1ccc2c(c1)N(Cc1c(F)cccc1Cl)C(=O)CS2 | i | i | -0.64 | -7 | i | i | / | / | /
CC(NC(=O)/C(C#N)=C/c1ccc(C(=O)O)cc1)c1ccccc1 (configuration not stated) | i | i | 0.01 | -12 | i | i | i | i | i
Cc1ccc(S(=O)(=O)N2CCN(C(=O)N(C)C)CC2)cc1 | i | i | -0.69 | -11 | i | i | / | / | /
COc1ccc(N2CCN(Cc3cc4c(cc3Br)OCCO4)CC2)cc1 | i | i | 1.1 | -19 | i | i | i | i | i
Clc1cccc(NCc2nnc(SCc3ccc(Cl)cc3Cl)o2)c1 | i | i | -0.08 | -6 | i | i | i | i | 32%*
COc1cc(C(=O)NC2CCCC(C)C2C)ccc1OCC(=O)N1CCOCC1 (configuration not stated) | / | / | / | / | / | i | / | / | /
O=C(NCC(=O)N1CCC(Cc2ccccc2)CC1)c1ccc(Cl)cc1 | i | i | 0.58 | -8 | i | i | / | / | /
Cc1ccc(C)c(OCC(=O)N(Cc2ccccc2)c2c(N)n(Cc3ccccc3)c(=O)[nH]c2=O)c1 | / | / | / | / | / | i | / | / | /
COc1cc(/C=C(/C#N)C(=O)NC(C)c2ccccc2)cc(OC)c1O (configuration not stated) | i | i | -1.2 | -8 | i | i | / | / | /
